Experimental data as given in ChEMBL document CHEMBL1275516, “Macrolide antibiotic-mediated downregulation of MexAB-OprM efflux pump expression in Pseudomonas aeruginosa” (2008).
Converted amounts (≈) assume the structure as drawn.

Legend:
Type in all cases: functional
Pseudomonas aeruginosa [1] = assay: Antibacterial activity against Pseudomonas aeruginosa PAO4290 by agar dilution method
Method in brief: (§1)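 Agar dilution on Mueller-Hinton agar with an inoculum of 150 CFU/5 μl per spot. Plates were run with or without 1.0 μg/ml azithromycin incorporated in the agar, and MIC was read for each strain.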

Pseudomonas aeruginosa [2] = assay: Antibacterial activity against Pseudomonas aeruginosa PAO4290 selected after 1.0 ug/ml of azithromycin by agar dilution method; method in brief: as §1
Pseudomonas aeruginosa [3] = assay: Antibacterial activity against Pseudomonas aeruginosa TNP030 by agar dilution method; method in brief: as §1
Pseudomonas aeruginosa [4] = assay: Antibacterial activity against Pseudomonas aeruginosa TNP030 selected after 1.0 ug/ml of azithromycin by agar dilution method; method in brief: as §1
Pseudomonas aeruginosa [5] = assay: Antibacterial activity against MeXAB-OprM deficient Pseudomonas aeruginosa TNP077 by agar dilution method; method in brief: as §1
Pseudomonas aeruginosa [6] = assay: Antibacterial activity against MeXAB-OprM deficient Pseudomonas aeruginosa TNP077 selected after 1.0 ug/ml of azithromycin by agar dilution method; method in brief: as §1
Pseudomonas aeruginosa [7] = assay: Inhibition of MexAB-OprM efflux pump expression in Pseudomonas aeruginosa TNP090 mutant harboring las and rhl gene at 1 ug/ml by Cat-2,3-diO reporter gene assay relative to untreated control; conditions: values are per cent of control
Method in brief: (§2)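 Overnight TNP090 (mexB::xylE reporter) preculture diluted 10,000-fold into fresh medium with or without antibiotic, dosed as fractions of the TNP090 MIC. Shaken at 200 rpm, 37°C, for 9 h to A600 ~1.5 (early stationary phase). Extracts made by French press at 130 MPa, then centrifuged at 13,000 × g. Cat-2,3-diO activity expressed relative to drug-free culture.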

Pseudomonas aeruginosa [8] = assay: Inhibition of MexAB-OprM efflux pump expression in Pseudomonas aeruginosa TNP090 mutant harboring las and rhl gene at 0.5 ug/ml by Cat-2,3-diO reporter gene assay relative to untreated control; conditions: values are per cent of control; method in brief: as §2
Pseudomonas aeruginosa [9] = assay: Inhibition of MexAB-OprM efflux pump expression in Pseudomonas aeruginosa TNP090 mutant harboring las and rhl gene at 0.25 ug/ml by Cat-2,3-diO reporter gene assay relative to untreated control; conditions: values are per cent of control; method in brief: as §2
Pseudomonas aeruginosa [10] = assay: Inhibition of MexAB-OprM efflux pump expression in Pseudomonas aeruginosa TNP090 mutant harboring las and rhl gene at 0.125 ug/ml by Cat-2,3-diO reporter gene assay relative to untreated control; conditions: values are per cent of control; method in brief: as §2
Pseudomonas aeruginosa [11] = assay: Inhibition of MexAB-OprM efflux pump expression in las1 and rhl1 deficient Pseudomonas aeruginosa TNP093 at 1 ug/ml after 9 hrs by Cat-2,3-diO reporter gene assay; conditions: TNP093, 9 h, values are per cent of control
Method in brief: (§3)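 Reporter strains lacking lasI, rhlI or both were diluted 10,000-fold from overnight culture into fresh medium with or without 1 μg/ml azithromycin. Cultures were shaken at 200 rpm, 37°C for 9 h (A600 ~1.5, early stationary phase). Cat-2,3-diO activity was assayed in cell extracts and […].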

Pseudomonas aeruginosa [12] = assay: Inhibition of MexAB-OprM efflux pump expression in rhl1 deficient Pseudomonas aeruginosa TNP092 at 1 ug/ml after 9 hrs by Cat-2,3-diO reporter gene assay; conditions: TNP092, 9 h, values are per cent of control; method in brief: as §3
Pseudomonas aeruginosa [13] = assay: Inhibition of MexAB-OprM efflux pump expression in las1 deficient Pseudomonas aeruginosa TNP091 at 1 ug/ml after 9 hrs by Cat-2,3-diO reporter gene assay; conditions: TNP091, 9 h, values are per cent of control; method in brief: as §3
Pseudomonas aeruginosa [14] = assay: Inhibition of MexAB-OprM efflux pump expression in Pseudomonas aeruginosa TNP090 mutant harboring las and rhl gene at 1 ug/ml after 11.5 hrs by Cat-2,3-diO reporter gene assay relative to untreated control; conditions: TNP090, 11.5 h
Method in brief: (§4)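 Overnight TNP090 preculture diluted 100,000-fold (A600 3 × 10−5) in LB with or without 1 μg/ml azithromycin. Grown at 37°C with 200 rpm rotation and harvested at 5.5 h (AZM) or 4.5 h (drug-free), then at +2, +4 and +6 h. French-press extracts (130 MPa ×3), 13,000 × g supernatant assayed for Cat-2,3-diO. 1 unit = 1 nmol substrate/min/mg protein. Representative of repeated experiments.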

Pseudomonas aeruginosa [15] = assay: Inhibition of MexAB-OprM efflux pump expression in Pseudomonas aeruginosa TNP090 mutant harboring las and rhl gene at 1 ug/ml after 9.5 hrs by Cat-2,3-diO reporter gene assay relative to untreated control; conditions: TNP090, 9.5 h; method in brief: as §4
Pseudomonas aeruginosa [16] = assay: Inhibition of MexAB-OprM efflux pump expression in Pseudomonas aeruginosa TNP090 mutant harboring las and rhl gene at 1 ug/ml after 7.5 hrs by Cat-2,3-diO reporter gene assay relative to untreated control; conditions: TNP090, 7.5 h; method in brief: as §4
Pseudomonas aeruginosa [17] = assay: Inhibition of MexAB-OprM efflux pump expression in Pseudomonas aeruginosa TNP090 mutant harboring las and rhl gene at 1 ug/ml after 5.5 hrs by Cat-2,3-diO reporter gene assay relative to untreated control; conditions: TNP090, 5.5 h; method in brief: as §4
Pseudomonas aeruginosa [18] = assay: Inhibition of MexAB-OprM efflux pump expression in Pseudomonas aeruginosa TNP090 mutant harboring las and rhl gene at 1 ug/ml by Cat-2,3-diO reporter gene assay; method in brief: as §4
Pseudomonas aeruginosa [19] = assay: Inhibition of MexAB-OprM efflux pump expression in Pseudomonas aeruginosa at 1.0 ug/ml
Method in brief: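 TNP090 (las+ rhl+, mexB::xylE reporter) overnight culture was diluted 100,000-fold (A600 3 × 10−5) into LB with or without 1 μg/ml azithromycin and shaken at 200 rpm, 37°C. Cells were harvested at ~4.5 h (drug-free) or 5.5 h (drug), then at plus 2, 4 and 6 h. Cat-2,3-diO activity was measured in French-press extracts (1 unit = 1 nmol substrate/min/mg protein). Results are representative of repeated experiments.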

Pseudomonas aeruginosa [20] = assay: Antibacterial activity against Pseudomonas aeruginosa TNP090 harboring chromosomal mexB::xylE fusion construct by agar dilution method
Method in brief: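 Agar dilution MIC on Mueller-Hinton agar; inoculum 5 × 10^3 cells per spot.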

Pseudomonas aeruginosa [21] = assay: Inhibition of MexAB-OprM efflux pump expression in Pseudomonas aeruginosa TNP090 mutant harboring las and rhl gene at 0.03 ug/ml by Cat-2,3-diO reporter gene assay relative to untreated control; conditions: values are per cent of control; method in brief: as §2
Pseudomonas aeruginosa [22] = assay: Inhibition of MexAB-OprM efflux pump expression in Pseudomonas aeruginosa TNP090 mutant harboring las and rhl gene at 0.016 ug/ml by Cat-2,3-diO reporter gene assay relative to untreated control; conditions: values are per cent of control; method in brief: as §2
Pseudomonas aeruginosa [23] = assay: Inhibition of MexAB-OprM efflux pump expression in Pseudomonas aeruginosa TNP090 mutant harboring las and rhl gene at 0.06 ug/ml by Cat-2,3-diO reporter gene assay relative to untreated control; conditions: values are per cent of control; method in brief: as §2

| Compound | MIC (Pseudomonas aeruginosa [1]) [µg/mL] | MIC (Pseudomonas aeruginosa [2]) [µg/mL] | MIC (Pseudomonas aeruginosa [3]) [µg/mL] | MIC (Pseudomonas aeruginosa [4]) [µg/mL] | MIC (Pseudomonas aeruginosa [5]) [µg/mL] | MIC (Pseudomonas aeruginosa [6]) [µg/mL] | other results |
| --- | --- | --- | --- | --- | --- | --- | --- |
| CO[C@@H]1[C@@H](OC(N)=O)[C@@H](O)[C@H](Oc2ccc3c(O)c(NC(=O)c4ccc(O)c(CC=C(C)C)c4)c(=O)oc3c2C)OC1(C)C [NOVOBIOCIN] | 800 (≈ 1310 µM) | 200 | > 1200 | > 1200 | 12.5 (≈ 20.4 µM) | 12.5 | – |
| CC[C@H]1OC(=O)[C@H](C)[C@@H](O[C@H]2C[C@@](C)(OC)[C@@H](O)[C@H](C)O2)[C@H](C)[C@@H](O[C@@H]2O[C@H](C)C[C@H](N(C)C)[C@H]2O)[C@](C)(O)C[C@@H](C)CN(C)[C@H](C)[C@@H](O)[C@]1(C)O [AZITHROMYCIN] | – | – | – | – | – | – | response, % of control at 1 µg/mL (Pseudomonas aeruginosa [7]): 37%; response, % of control at 0.5 µg/mL (Pseudomonas aeruginosa [8]): 65%; response, % of control at 0.25 µg/mL (Pseudomonas aeruginosa [9]): 78%; response, % of control at 0.125 µg/mL (Pseudomonas aeruginosa [10]): 85%; response, % of control at 1 µg/mL (Pseudomonas aeruginosa [11]): 100%; response, % of control at 1 µg/mL (Pseudomonas aeruginosa [12]): 90%; response, % of control at 1 µg/mL (Pseudomonas aeruginosa [13]): 99%; inhibition at 1 µg/mL (Pseudomonas aeruginosa [14]): -63%; inhibition at 1 µg/mL (Pseudomonas aeruginosa [15]): -70.2%; inhibition at 1 µg/mL (Pseudomonas aeruginosa [16]): -73%; inhibition at 1 µg/mL (Pseudomonas aeruginosa [17]): -30.9%; Activity (Pseudomonas aeruginosa [18]): 44.3; inhibition at 1 µg/mL (Pseudomonas aeruginosa [19]): 70%; MIC (Pseudomonas aeruginosa [20]): 6.25 µg/mL (≈ 8.34 µM) |
| CN(C)[C@@H]1C(O)=C(C(N)=O)C(=O)[C@@]2(O)C(O)=C3C(=O)c4c(O)cccc4[C@@](C)(O)[C@H]3C[C@@H]12 [TETRACYCLINE] | 12.5 (≈ 28.1 µM) | 3.13 | 50 (≈ 113 µM) | 50 | 0.39 (≈ 0.878 µM) | 0.39 | response, % of control at 0.03 µg/mL (Pseudomonas aeruginosa [21]): 94%; response, % of control at 0.016 µg/mL (Pseudomonas aeruginosa [22]): 103%; response, % of control at 0.125 µg/mL (Pseudomonas aeruginosa [10]): 51%; response, % of control at 0.06 µg/mL (Pseudomonas aeruginosa [23]): 69% |
| C[C@@H](O)[C@H]1C(=O)N2C(C(=O)O)=C(SCCNC=N)C[C@H]12 [IMIPENEM ANHYDROUS] | 0.78 (≈ 2.61 µM) | 0.78 | 0.78 (≈ 2.61 µM) | 0.78 | 0.78 (≈ 2.61 µM) | 0.78 | – |
| CC(C)(O/N=C(\C(=O)N[C@@H]1C(=O)N2C(C(=O)[O-])=C(C[n+]3ccccc3)CS[C@H]12)c1csc(N)n1)C(=O)O [CEFTAZIDIME] | 1.56 (≈ 2.85 µM) | 1.56 | 3.13 (≈ 5.73 µM) | 3.13 | 0.39 (≈ 0.714 µM) | 0.39 | – |
| O=C(N[C@H](CO)[C@H](O)c1ccc([N+](=O)[O-])cc1)C(Cl)Cl [CHLORAMPHENICOL] | 25 (≈ 77.4 µM) | 6.25 | 200 (≈ 619 µM) | 200 | 0.39 (≈ 1.21 µM) | 0.39 | – |
| CC1(C)S[C@@H]2[C@H](NC(=O)C(C(=O)O)c3ccccc3)C(=O)N2[C@H]1C(=O)O (stereo partly specified) [CARBENICILLIN] | 50 (≈ 132 µM) | 12.5 | 200 (≈ 529 µM) | 200 | 0.78 (≈ 2.06 µM) | 1.56 | – |
| C[C@H]1[C@H](NC(=O)/C(=N\OC(C)(C)C(=O)O)c2csc(N)n2)C(=O)N1S(=O)(=O)O [AZTREONAM] | 3.12 (≈ 7.17 µM) | 1.56 | 12.5 (≈ 28.7 µM) | 12.5 | 0.1 (≈ 0.23 µM) | 0.1 | – |
| CC1COc2c(N3CCN(C)CC3)c(F)cc3c(=O)c(C(=O)O)cn1c23 (stereo unspecified) [OFLOXACIN] | 0.78 (≈ 2.16 µM) | 0.78 | > 1.56 | > 1.56 | 0.05 (≈ 0.138 µM) | 0.05 | – |
